Data taken from ChEMBL document CHEMBL1949557, “Discovery of INCB3284, a Potent, Selective, and Orally Bioavailable hCCR2 Antagonist” (ACS Med Chem Lett, 2011).
The source made the active and inactive calls. The calls are words filed in the database; no cut-off is given here.

Legend:
[1] = Tmax in cynomolgus monkey at 30 mg/kg, po; format: ADME, organism-based, Macaca fascicularis; set-up: dose 30 mg/kg, route oral; conditions: in vivo
Summary of the method: (§1)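 Pharmacokinetics run in rats, dogs, cynomolgus monkeys and chimpanzees, with two animals per species for the iv arm and two per species for the oral arm. Parameters were derived per species and route: CL, Vss and T1/2 from iv dosing; Cmax, Tmax, AUC, T1/2 and F% from oral dosing. Values are reported as mean ± spread.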

[2] = Clearance in dog at 5 mg/kg, iv; format: ADME, organism-based, Canis lupus familiaris; set-up: dose 5 mg/kg, route intravenous; conditions: in vivo; summary of the method: as §1
[3] = biological target: T1, C-C chemokine receptor type 3 (Homo sapiens) (UniProt P51677); test: Inhibition of CCR3 at 1 uM
T1 sequence (whole entry): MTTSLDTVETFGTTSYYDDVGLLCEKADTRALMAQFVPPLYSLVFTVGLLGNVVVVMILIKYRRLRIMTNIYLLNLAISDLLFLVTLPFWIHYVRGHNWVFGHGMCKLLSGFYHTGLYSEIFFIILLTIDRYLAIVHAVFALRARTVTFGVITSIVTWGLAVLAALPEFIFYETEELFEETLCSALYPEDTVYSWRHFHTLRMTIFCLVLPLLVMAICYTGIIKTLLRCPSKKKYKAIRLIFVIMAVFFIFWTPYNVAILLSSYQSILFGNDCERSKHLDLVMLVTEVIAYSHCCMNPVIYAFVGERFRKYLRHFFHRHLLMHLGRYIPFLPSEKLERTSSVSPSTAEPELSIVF
Summary of the method: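 Cerep selectivity panel of over 50 ion channels, transporters, chemokine receptors and other GPCRs. Single test concentration of 1 μM, scored for significant inhibition.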

[4] = biological target: T2, Cytochrome P450 1A2 (Homo sapiens, UniProt P05177); test: Inhibition of CYP1A2; format: ADME
T2 sequence (P05177 whole entry): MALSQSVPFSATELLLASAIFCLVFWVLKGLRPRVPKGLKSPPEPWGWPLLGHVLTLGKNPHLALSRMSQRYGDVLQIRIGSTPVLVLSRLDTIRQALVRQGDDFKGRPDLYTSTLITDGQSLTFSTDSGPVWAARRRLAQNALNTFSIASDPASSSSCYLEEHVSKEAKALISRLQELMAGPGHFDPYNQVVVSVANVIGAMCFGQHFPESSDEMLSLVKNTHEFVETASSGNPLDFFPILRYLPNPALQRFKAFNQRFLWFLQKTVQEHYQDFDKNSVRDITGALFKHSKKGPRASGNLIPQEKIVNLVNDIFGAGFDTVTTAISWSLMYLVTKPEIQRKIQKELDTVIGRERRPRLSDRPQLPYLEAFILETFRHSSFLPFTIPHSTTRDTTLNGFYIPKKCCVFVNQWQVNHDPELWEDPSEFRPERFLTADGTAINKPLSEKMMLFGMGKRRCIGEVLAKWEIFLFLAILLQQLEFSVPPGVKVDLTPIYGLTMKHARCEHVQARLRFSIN

[5] = Fraction unbound in human serum at 1 to 10 uM; format: ADME, cell-free
Summary of the method: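 Serum protein binding measured in human serum at 1 and 10 μM test concentrations. Read-out is the free (unbound) fraction.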

COc1ccc([C@]2(O)CC[C@H](N3CC[C@@H](NC(=O)CNC(=O)c4cccc(C(F)(F)F)c4)C3)CC2)cn1.CS(=O)(=O)O
Tmax [1]: 1.5 h | clearance [2]: 9.5 mL/min/kg | inhibition [3]: inactive | IC50 [4]: > 25 µM | fraction unbound at up to 10 µM [5]: 0.58
